Experimental data from ChEMBL document CHEMBL3352243, “Ligand-based virtual screening identifies a family of selective cannabinoid receptor 2 agonists” (Bioorg Med Chem, 2015).
≈ marks a conversion by molar mass, not a printed value. Blank lines part the entries; values can stand above or below the molecule they belong to.

Legend:
Cannabinoid receptor 2 [1] = target: T1, Cannabinoid receptor 2 (Homo sapiens, UniProt P34972); assay: Agonist activity at human CB2R expressed in CHO cells assessed as reduction in forskolin-induced cAMP accumulation by beta-galactosidase based complementation immunoassay; type: functional, cell-based
Summary of the method: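 hCB2R CHO-K1 cells plated overnight at 37 °C, 5% CO2; anti-cAMP antibody added, then compound (final 0.2% DMSO) with 20 μM forskolin for 30 min at 37 °C. Lysis/substrate 1 h, then EA detection reagent 3 h at room temperature; luminescence read and normalised to forskolin+solvent wells (100%). EC50 by 4-parameter nonlinear fit of pooled 3–4 independent experiments.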
Target sequence in this assay (P34972 whole entry): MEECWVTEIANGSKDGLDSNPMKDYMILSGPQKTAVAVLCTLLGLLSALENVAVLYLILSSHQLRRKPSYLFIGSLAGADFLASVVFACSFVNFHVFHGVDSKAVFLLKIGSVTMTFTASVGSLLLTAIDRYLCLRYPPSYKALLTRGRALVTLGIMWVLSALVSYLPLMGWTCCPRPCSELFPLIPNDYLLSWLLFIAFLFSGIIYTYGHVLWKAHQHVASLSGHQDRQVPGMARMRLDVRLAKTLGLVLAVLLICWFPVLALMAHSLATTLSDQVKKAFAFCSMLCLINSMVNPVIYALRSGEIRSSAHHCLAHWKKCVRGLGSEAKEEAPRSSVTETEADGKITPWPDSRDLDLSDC

Cannabinoid receptor 2 [2] = target: T1, Cannabinoid receptor 2; assay: Displacement of [3H]WIN-55212-2 from human CB2R expressed in CHO cells; type: cell-based
Summary of the method: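 Membranes from CHO cells expressing hCB2R incubated with test compound and tritiated WIN-55212 (0.8 nM), 2 h, 37 °C. Non-specific binding defined with 5 μM WIN-55212. Scintillation counting of bound ligand; Ki via Cheng–Prusoff with radioligand Kd; duplicate.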
Target sequence in this assay (P34972 whole entry): as above

Cannabinoid receptor 1 [3] = target: T2, Cannabinoid receptor 1 (Homo sapiens, UniProt P21554); assay: Displacement of [3H]CP55940 from human CB1R expressed in CHO cells; type: cell-based
T2 sequence (P21554 whole entry): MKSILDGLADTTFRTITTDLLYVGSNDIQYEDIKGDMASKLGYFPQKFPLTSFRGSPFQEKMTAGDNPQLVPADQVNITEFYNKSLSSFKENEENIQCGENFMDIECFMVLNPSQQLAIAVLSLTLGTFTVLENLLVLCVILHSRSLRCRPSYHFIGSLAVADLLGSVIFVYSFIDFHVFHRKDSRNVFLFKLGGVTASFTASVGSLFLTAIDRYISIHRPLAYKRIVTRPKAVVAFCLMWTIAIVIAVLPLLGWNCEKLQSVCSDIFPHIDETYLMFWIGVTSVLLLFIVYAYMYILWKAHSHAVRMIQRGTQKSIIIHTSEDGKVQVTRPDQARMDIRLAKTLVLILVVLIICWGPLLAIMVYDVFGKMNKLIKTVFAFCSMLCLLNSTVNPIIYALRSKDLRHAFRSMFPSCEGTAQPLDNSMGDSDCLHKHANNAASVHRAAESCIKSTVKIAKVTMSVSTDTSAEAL
Summary of the method: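 Membranes from CHO cells expressing hCB1R incubated with test compound and [3H]CP 55,940 (0.5 nM) for 2 h at 37 °C. Non-specific binding defined with 10 μM WIN-55212. Bound radioligand measured by scintillation counting. Ki from Cheng–Prusoff using radioligand Kd; run in duplicate.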

Cannabinoid receptor 1 [4] = target: T2, Cannabinoid receptor 1; assay: Agonist activity at human CB1R expressed in CHO cells assessed as reduction in forskolin-induced cAMP accumulation by beta-galactosidase based complementation immunoassay; type: functional, cell-based
Summary of the method: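 CHO-K1 cells expressing hCB1R, 15,000 per well, incubated overnight at 37 °C, 5% CO2, then given anti-cAMP antibody. Compounds were added with 20 μM forskolin (final DMSO 0.2%) for 30 min at 37 °C. Lysis/substrate step 1 h and EA detection 3 h, both at rt in the dark, then luminescence read.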

[5] = Aqueous kinetic solubility of the compound at pH 7 at 37 degC by turbidimetric assay; type: physicochemical; details: read-out: Kinetic_solubility
Summary of the method: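 Turbidimetric method: DMSO dilutions added to phosphate-buffered saline pH 7.4 at final 1, 3, 10, 30, 100 μM (1% DMSO), 7 replicates per concentration. Incubated 2 h at 37 °C, then absorbance read at 620 nm. Value is the mid-point of the precipitation range between upper and lower solubility limits.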

Liver = assay: Half life in mouse liver microsomes in presence of NADPH by LC-MS/MS method; type: ADME
Summary of the method: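 Mouse liver microsomes incubated with compound at 37 °C with NADPH. Reactions stopped with methanol containing internal standard, centrifuged, supernatant analysed by LC–MS/MS.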

Cannabinoid receptor 2 [6] = target: T1, Cannabinoid receptor 2; assay: Agonist activity at human CB2R expressed in CHO cells assessed as reduction in forskolin-induced cAMP accumulation at 3 uM by beta-galactosidase based complementation immunoassay; type: functional, cell-based; design: reference not given here
Summary of the method: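 CHO-K1 cells expressing hCB2R, 15,000 per well, incubated overnight at 37 °C, 5% CO2, then anti-cAMP antibody added. Test agent at single concentration with 20 μM forskolin (0.2% DMSO final), 30 min at 37 °C. Lysis/substrate 1 h, then EA reagent 3 h, both at rt in the dark; luminescence read and expressed as % of forskolin+solvent control wells.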
Target sequence in this assay (P34972 whole entry): as the sequence (P34972 whole entry) above

Cannabinoid receptor 2 [7] = target: T1, Cannabinoid receptor 2; assay: Agonist activity at human CB2R expressed in CHO cells assessed as reduction in forskolin-induced cAMP accumulation at 1 uM by beta-galactosidase based complementation immunoassay; design: reference not given here
Target sequence in this assay (P34972 whole entry, looked up): as the sequence (P34972 whole entry) above

Activity (Cannabinoid receptor 2 [6]): 39.9% | Activity (Cannabinoid receptor 2 [7]): 63.2%
Structure (SMILES): CCCCCCSC1=C(C#N)C(c2cccc([N+](=O)[O-])c2)NC(=O)N1 (centres undefined)

Activity (Cannabinoid receptor 2 [6]): 138% | Activity (Cannabinoid receptor 2 [7]): 108%
Structure (SMILES): CCCCCCSC1=C(C#N)C(c2ccc(Cl)cc2)NC(=O)N1 (centres undefined)

EC50 (Cannabinoid receptor 2 [1]): > 3000 nM
Structure (SMILES): FC(F)(F)c1ccccc1CSc1nnc2c(n1)[nH]c1ccccc12

EC50 (Cannabinoid receptor 2 [1]): > 3000 nM
Structure (SMILES): Clc1ccc(CSc2nnc3c(n2)[nH]c2ccccc23)cc1

EC50 (Cannabinoid receptor 2 [1]): > 3000 nM
Structure (SMILES): CN(C)c1ccc(C(=O)n2c3ccccc3c3nnc(SCc4ccccc4C#N)nc32)cc1

Activity (Cannabinoid receptor 2 [6]): 114% | Activity (Cannabinoid receptor 2 [7]): 121%
Structure (SMILES): CCCCCCSC1=C(C#N)C(c2ccc(F)cc2)NC(=O)N1 (centres undefined)

EC50 (Cannabinoid receptor 2 [1]): > 3000 nM
Structure (SMILES): FC(F)(F)Oc1ccccc1CSc1nnc2c(n1)[nH]c1ccccc12

EC50 (Cannabinoid receptor 2 [1]): > 3000 nM
Structure (SMILES): N#Cc1ccccc1CSc1nnc2c3ccccc3n(C(=O)OCc3ccccc3)c2n1

Activity (Cannabinoid receptor 2 [6]): 98.4% | Activity (Cannabinoid receptor 2 [7]): 111%
Structure (SMILES): CCC1(C)Cc2c(sc3nc(SCCC(C)C)nc(N)c23)CO1 (centres undefined)

Activity (Cannabinoid receptor 2 [6]): 73.1% | Activity (Cannabinoid receptor 2 [7]): 86.2%
Structure (SMILES): CCCCCSc1nnc2c(n1)[nH]c1ccccc12

EC50 (Cannabinoid receptor 2 [1]): > 3000 nM
Structure (SMILES): N#Cc1ccccc1CSc1nnc2c(n1)[nH]c1ccc(Br)cc12

Activity (Cannabinoid receptor 2 [6]): 85.3% | Activity (Cannabinoid receptor 2 [7]): 76.7%
Structure (SMILES): CC(C)CCSc1nc(N)c2c3c(sc2n1)COC(C)(C)C3

EC50 (Cannabinoid receptor 2 [1]): > 3000 nM
Structure (SMILES): Cc1ccc(-c2cccc3[nH]c4nc(SCc5ccccc5C#N)nnc4c23)cc1

EC50 (Cannabinoid receptor 2 [1]): > 3000 nM
Structure (SMILES): CCOC(=O)c1ccccc1CSc1nnc2c(n1)[nH]c1ccccc12

EC50 (Cannabinoid receptor 2 [1]): > 3000 nM
Structure (SMILES): Clc1cccc(CSc2nnc3c(n2)[nH]c2ccccc23)c1

Continued, molecule first:

Structure (SMILES): Clc1ccccc1CSc1nnc2c(n1)[nH]c1ccccc12
EC50 (Cannabinoid receptor 2 [1]): > 3000 nM

Structure (SMILES): Fc1ccccc1CSc1nnc2c3ccccc3n(Cc3ccccc3)c2n1
EC50 (Cannabinoid receptor 2 [1]): 850 nM | Ki (Cannabinoid receptor 2 [2]): 215 nM | Ki (Cannabinoid receptor 1 [3]): 275 nM

Structure (SMILES): c1ccc(CSc2nnc3c(n2)[nH]c2ccccc23)cc1
EC50 (Cannabinoid receptor 2 [1]): 10000 nM | EC50 (Cannabinoid receptor 1 [4]): > 30000 nM

Structure (SMILES): N#Cc1ccccc1CSc1nnc2c3ccccc3n(C(=O)c3ccc(F)cc3)c2n1
EC50 (Cannabinoid receptor 2 [1]): 57 nM

Structure (SMILES): O=[N+]([O-])c1ccccc1CSc1nnc2c(n1)[nH]c1cccc(Br)c12
EC50 (Cannabinoid receptor 2 [1]): 37 nM

Structure (SMILES): N#Cc1ccccc1CSc1nnc2c3ccccc3n(C(=O)c3cccc(C(F)(F)F)c3)c2n1
EC50 (Cannabinoid receptor 2 [1]): 27 nM

Structure (SMILES): N#Cc1ccccc1CSc1nnc2c(n1)[nH]c1ccccc12
EC50 (Cannabinoid receptor 2 [1]): 112 nM | EC50 (Cannabinoid receptor 1 [4]): > 30000 nM | Ki (Cannabinoid receptor 2 [2]): 355 nM | Ki (Cannabinoid receptor 1 [3]): > 60000 nM | solubility kinetic [5]: 3.75 µM (≈ 1.19 µg/mL) | t1/2 (Liver): 46 min

Structure (SMILES): N#Cc1ccccc1CSc1nnc2c3ccccc3n(C(=O)C3CC3)c2n1
EC50 (Cannabinoid receptor 2 [1]): 181 nM | t1/2 (Liver): < 5 min

Structure (SMILES): CCCCCCSC1=C(C#N)C(c2ccccc2Cl)NC(=O)N1 (centres undefined)
Activity (Cannabinoid receptor 2 [6]): 119% | Activity (Cannabinoid receptor 2 [7]): 98.2%

Structure (SMILES): Fc1ccccc1CSc1nnc2c(n1)[nH]c1ccccc12
EC50 (Cannabinoid receptor 2 [1]): > 3000 nM

Structure (SMILES): O=C(c1ccccc1)n1c2ccccc2c2nnc(SCc3ccccc3[N+](=O)[O-])nc21
EC50 (Cannabinoid receptor 2 [1]): 75 nM | Ki (Cannabinoid receptor 2 [2]): 235 nM | Ki (Cannabinoid receptor 1 [3]): > 60000 nM

Structure (SMILES): O=[N+]([O-])c1ccc(CSc2nnc3c(n2)[nH]c2ccccc23)cc1
EC50 (Cannabinoid receptor 2 [1]): 617 nM

Structure (SMILES): N#Cc1ccccc1CSc1nnc2c(n1)[nH]c1cccc(C3CC3)c12
EC50 (Cannabinoid receptor 2 [1]): 231 nM

Structure (SMILES): N#Cc1ccccc1CSc1nnc2c3ccccc3n(CC3CC3)c2n1
EC50 (Cannabinoid receptor 2 [1]): 144 nM | t1/2 (Liver): < 5 min

Structure (SMILES): O=[N+]([O-])c1ccccc1CSc1nnc2c(n1)[nH]c1ccccc12
EC50 (Cannabinoid receptor 2 [1]): 33 nM | EC50 (Cannabinoid receptor 1 [4]): > 30000 nM | Ki (Cannabinoid receptor 2 [2]): 155 nM | Ki (Cannabinoid receptor 1 [3]): > 60000 nM | t1/2 (Liver): 43 min

Structure (SMILES): N#Cc1ccccc1CSc1nnc2c3ccccc3n(Cc3ccccc3[N+](=O)[O-])c2n1
EC50 (Cannabinoid receptor 2 [1]): 53 nM | EC50 (Cannabinoid receptor 1 [4]): > 30000 nM | Ki (Cannabinoid receptor 2 [2]): 290 nM | Ki (Cannabinoid receptor 1 [3]): > 60000 nM

Structure (SMILES): N#Cc1ccccc1CSc1nnc2c3ccccc3n(C(=O)C3CCCCC3)c2n1
EC50 (Cannabinoid receptor 2 [1]): 32 nM | Ki (Cannabinoid receptor 2 [2]): 30 nM | Ki (Cannabinoid receptor 1 [3]): > 60000 nM

Structure (SMILES): CCCCn1c2ccccc2c2nnc(SCc3ccccc3C#N)nc21
EC50 (Cannabinoid receptor 2 [1]): 106 nM | t1/2 (Liver): < 5 min

Structure (SMILES): N#Cc1ccccc1CSc1nnc2c3ccccc3n(S(=O)(=O)c3ccccc3)c2n1
EC50 (Cannabinoid receptor 2 [1]): 76 nM | t1/2 (Liver): < 5 min

Structure (SMILES): c1ccc2c(c1)[nH]c1nc(SCC3CCCCC3)nnc12
EC50 (Cannabinoid receptor 2 [1]): > 3000 nM

Structure (SMILES): COC(=O)CCC(=O)n1c2ccccc2c2nnc(SCc3ccccc3C#N)nc21
EC50 (Cannabinoid receptor 2 [1]): 48 nM | Ki (Cannabinoid receptor 2 [2]): 360 nM | Ki (Cannabinoid receptor 1 [3]): > 60000 nM | solubility kinetic [5]: 3.75 µM (≈ 1.62 µg/mL)
